Data: ChEMBL document CHEMBL1134340, “GnRH antagonists: a new generation of long acting analogues incorporating p-ureido-phenylalanines at positions 5 and 6” (J Med Chem, 2001)
In brackets after ≈: the same amount, converted by molar mass. Where a SMILES comes first, the peptide text is derived from it. [ ]: non-standard residue; d: D form. d(hArg(Et2)) = CCN=C(NCC)NCCCC[C@@H](N)C(=O)O; hArg(Et2) = CCN=C(NCC)NCCCC[C@H](N)C(=O)O; dPhe(4-Cl) = N[C@H](Cc1ccc(Cl)cc1)C(=O)O; d2Nal = N[C@H](Cc1ccc2ccccc2c1)C(=O)O; dCit = NC(=O)NCCC[C@@H](N)C(=O)O; d3Pal = N[C@H](Cc1cccnc1)C(=O)O

Assays:
[1] = species: Rattus norvegicus; assay: Compound was tested for inhibition of Leutenizing hormone release at 24 hours (very short duration) in castrated male rat assay; NI means no inhibition at 24 hr; assay type: functional, organism-based
Method in brief: (§1)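 Male Sprague-Dawley rats (180-200 g), castrated under ether 10 days earlier, 5 per group. 50 µg/rat given sc in 100 µL 40 mM phosphate buffer with 0.1% BSA and 0.6% DMSO; acyline run as internal standard. Tail blood taken predose and at 24, 48, 72, 96 (sometimes 120) h; plasma LH by RIA. Duration classed by >80% LH inhibition at each time.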

[2] = species: Rattus norvegicus; assay: Compound was tested for histamine release at a concentration of 150 ug/mL; assay type: functional
Method in brief: (§2)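 Sprague-Dawley rat peritoneal mast cells, Percoll-purified, in heparinized balanced salt solution with albumin, pH 7.2. Cells exposed to compound or vehicle for 2 min at 37 °C. Supernatant histamine measured spectrofluorometrically after o-phthalaldehyde derivatization; pellets lysed for retained histamine. Reported as % of total histamine released, corrected for spontaneous release in vehicle.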

[3] = molecular target: T1, Gonadotropin-releasing hormone receptor (Homo sapiens, UniProt P30968); assay: Competitive antagonism of GnRH-induced response in the reporter gene assay; assay type: functional; conditions: read-out: pA2 (converted)
T1 sequence (P30968 whole entry): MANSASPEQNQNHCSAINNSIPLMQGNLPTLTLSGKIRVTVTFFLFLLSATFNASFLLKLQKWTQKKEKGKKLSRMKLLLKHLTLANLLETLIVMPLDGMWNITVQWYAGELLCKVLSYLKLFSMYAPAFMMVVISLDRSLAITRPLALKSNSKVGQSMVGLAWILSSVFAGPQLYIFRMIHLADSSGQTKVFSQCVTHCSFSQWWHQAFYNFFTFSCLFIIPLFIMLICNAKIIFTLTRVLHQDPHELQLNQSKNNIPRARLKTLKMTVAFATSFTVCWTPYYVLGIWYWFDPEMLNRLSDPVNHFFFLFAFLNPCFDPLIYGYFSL
Method in brief: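 Same HEK293 human GnRH receptor luciferase reporter cells. Seven-point GnRH curve (10 µM to 10 pM final) run in duplicate without or with four to five increasing compound concentrations (10 min preincubation, 37 °C), then 5 h and luminescence. GnRH EC50 at each level by four-parameter logistic fit, giving pA2; mean of two determinations in duplicate.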

[4] = species: Rattus norvegicus; assay: Effective dose for histamine release was determined; assay type: functional
Method in brief: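 ED50 for histamine release calculated from % release values across concentrations in rat peritoneal mast cell assay (2 min, 37 °C, o-phthalaldehyde fluorometric read-out, corrected for vehicle release).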

[5] = species: Rattus norvegicus; assay: Compound was tested for histamine release at a concentration of 10 ug/mL; assay type: functional; method in brief: as §2
[6] = molecular target: T1, Gonadotropin-releasing hormone receptor; assay: Antagonism of human GnHR receptor, determined in a reporter gene assay in HEK293 cells; assay type: functional, cell-based
Method in brief: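 HEK293 cells stably expressing cloned human GnRH receptor plus luciferase reporter under LH alpha subunit promoter, plated 24 h before assay. Compound in 1% DMSO added 10 min at 37 °C, then GnRH at 3 nM final; 5 h incubation, luciferase luminescence read. Six concentrations in duplicate; blank-subtracted cps as % of GnRH control; mean of two determinations.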

[7] = species: Rattus norvegicus; assay: Compound was tested for inhibition of Leutenizing hormone release at 72 hours (long duration) in castrated male rat assay; assay type: functional; set-up: concentration or dose not given beside the values; method in brief: as §1
[8] = species: Rattus norvegicus; assay: Compound was tested for histamine release at a concentration of 1 ug/mL; assay type: functional; method in brief: as §2
[9] = species: Rattus norvegicus; assay: Compound was tested for histamine release at a concentration of 3 ug/mL; assay type: functional; method in brief: as §2
[10] = species: Rattus norvegicus; assay: Compound was tested for inhibition of Leutenizing hormone release at 48 hours (intermediate duration) in castrated male rat assay; assay type: functional; method in brief: as §1
[11] = species: Rattus norvegicus; assay: Compound was tested for histamine release at a concentration of 100 ug/mL; assay type: functional; method in brief: as §2
[12] = species: Rattus norvegicus; assay: Compound was tested for histamine release at a concentration of 30 ug/mL; assay type: functional; method in brief: as §2

Structure (SMILES) | NI [1] | ED50 [4] [µg/mL] | HR [5] [%] | Inhibition [10] [%] | further results
CC(=O)Nc1ccc(C[C@@H](NC(=O)[C@H](CNC(=O)[C@@H]2CC(=O)NC(=O)N2)NC(=O)[C@H](CO)NC(=O)[C@@H](Cc2cccnc2)NC(=O)[C@@H](Cc2ccc(Cl)cc2)NC(=O)[C@@H](Cc2ccc3ccccc3c2)NC(C)=O)C(=O)N[C@@H](CC(C)C)C(=O)N[C@@H](CCCCNC(C)C)C(=O)N2CCC[C@H]2C(=O)N[C@H](C)C(N)=O)cc1 | no inhibition at 24 hr | – | – | – | HR [2]: 96%
CC(=O)N[C@H](Cc1ccc2ccccc2c1)C(=O)N[C@H](Cc1ccc(Cl)cc1)C(=O)N[C@H](Cc1cccnc1)C(=O)N[C@@H](CO)C(=O)N[C@@H](Cc1ccc(O)cc1)C(=O)N[C@H](CCCNC(N)=O)C(=O)N[C@@H](CC(C)C)C(=O)N[C@@H](CCCNC(=N)N)C(=O)N1CCC[C@H]1C(=O)N[C@H](C)C(N)=O [CETRORELIX] (Ac-[d2Nal][dPhe(4-Cl)][d3Pal]SY[dCit]LRP[dA]-NH2) | – | 1.3 (≈ 0.908 µM) | 64 | – | Kb [3]: 1.26 nM; IC50 [6]: 4.2 nM; Inhibition [7]: >80%; HR [8]: 34%; HR [9]: 5%
CC(=O)N[C@H](Cc1ccc2ccccc2c1)C(=O)N[C@H](Cc1ccc(Cl)cc1)C(=O)N[C@H](Cc1cccnc1)C(=O)N[C@@H](CO)C(=O)N[C@@H](Cc1ccc(NC(=O)[C@H]2CC(=O)NC(=O)N2)cc1)C(=O)N[C@H](Cc1ccc(CNC(N)=O)cc1)C(=O)N[C@@H](CC(C)C)C(=O)N[C@@H](CCCCNC(C)C)C(=O)N1CCC[C@H]1C(=O)N[C@H](C)C(N)=O | – | – | – | >80 | –
CC(=O)O.CC(=O)O.CC/N=C(\NCC)NCCCC[C@H](NC(=O)[C@H](CC(C)C)NC(=O)[C@@H](CCCCN/C(=N/CC)NCC)NC(=O)[C@H](Cc1ccc(O)cc1)NC(=O)[C@H](CO)NC(=O)[C@@H](Cc1cccnc1)NC(=O)[C@@H](Cc1ccc(Cl)cc1)NC(=O)[C@@H](Cc1ccc2ccccc2c1)NC(C)=O)C(=O)N1CCC[C@H]1C(=O)N[C@H](C)C(N)=O [GANIRELIX ACETATE] (Ac-[d2Nal][dPhe(4-Cl)][d3Pal]SY[d(hArg(Et2))]L[hArg(Et2)]P[dA]-NH2) | – | 11 | 30 | >80 | HR [11]: 62%; HR [12]: 57%
CC(=O)Nc1ccc(C[C@@H](NC(=O)[C@@H](NC(=O)[C@H](CO)NC(=O)[C@@H](Cc2cccnc2)NC(=O)[C@@H](Cc2ccc(Cl)cc2)NC(=O)[C@@H](Cc2ccc3ccccc3c2)NC(C)=O)N(C)C(N)=O)C(=O)N[C@@H](CC(C)C)C(=O)N[C@@H](CCCCNC(C)C)C(=O)N2CCC[C@H]2C(=O)N[C@H](C)C(N)=O)cc1 | no inhibition at 24 hr | – | – | – | –
CC(=O)N[C@H](Cc1ccc2ccccc2c1)C(=O)N[C@H](Cc1ccc(Cl)cc1)C(=O)N[C@H](Cc1cccnc1)C(=O)N[C@@H](CO)C(=O)N[C@@H](CCCCNC(=O)[C@H]1CC(=O)NC(=O)N1)C(=O)N[C@H](CCCCNC(=O)[C@@H]1CC(=O)NC(=O)N1)C(=O)N[C@@H](CC(C)C)C(=O)N[C@@H](CCCCNC(C)C)C(=O)N1CCC[C@H]1C(=O)N[C@H](C)C(N)=O | no inhibition at 24 hr | – | – | – | –
